# Sampled rows, rich in hits. Any-hit rate of the full collection: about 2.5%.
# ADAM10 inh: human ADAM10 inhibitors, primary screen, biochemical, QFRET, HTS. Disintegrin and metalloproteinase domain-containing protein 10 (Homo sapiens), O14672. recombinant ADAM10, EDANS/DABCYL FRET peptide cleavage, 3 h. inhibition, % at 7 µM. 370,000 compounds, 0.62% hits. AID 720582, 2013;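 active = inhibition above a per-campaign cutoff equal to the mean of compounds falling between control-based bounds plus 3 SD, cut at about 20% in these data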;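 note: 0% = DMSO wells while the 100% control is not disclosed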
# NR2E3 ag-1: inhibitors of NR2E3-RetCOR corepressor binding, primary screen, NR2E3 agonist project, biochemical, TR-FRET, GST-NR2E3, biotin-RetCOR; Photoreceptor-specific nuclear receptor (Homo sapiens), Q9Y5X4; 1536-well; inhibition of corepressor binding, % at 4.78 µM; 320,000 compounds, 0.12% hits; AID 2300, 2010;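 active = percent inhibition above the cutoff of mean plus 3 SD of all tested compounds, set per screening campaign, cut at about 20% in these data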;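 note: 0% = DMSO wells and 100% = biotin wells as full block of FRET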
# Target sequence (Q9Y5X4 whole entry, looked up): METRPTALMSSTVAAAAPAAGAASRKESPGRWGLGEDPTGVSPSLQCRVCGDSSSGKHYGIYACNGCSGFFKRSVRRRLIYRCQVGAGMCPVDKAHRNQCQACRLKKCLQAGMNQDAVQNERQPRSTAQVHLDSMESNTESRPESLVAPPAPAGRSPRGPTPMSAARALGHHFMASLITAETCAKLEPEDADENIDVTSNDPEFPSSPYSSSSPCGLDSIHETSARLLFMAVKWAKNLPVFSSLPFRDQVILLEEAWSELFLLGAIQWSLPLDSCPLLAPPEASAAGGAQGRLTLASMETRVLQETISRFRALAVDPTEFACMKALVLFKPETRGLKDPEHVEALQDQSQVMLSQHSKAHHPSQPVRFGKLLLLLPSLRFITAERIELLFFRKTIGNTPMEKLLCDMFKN
#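 system = GST-tagged NR2E3 plus biotinylated RetCOR corepressor | input = 1.35 nM GST-NR2E3 | also added = 7 nM biotin-RetCOR | schedule = 5 h incubation at 4 °C | measured by = TR-FRET with europium anti-GST and streptavidin-D2, 340 nm excitation | read-out = percent loss of FRET ratio relative to control wells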
# ADAM17 inh: ADAM17 inhibitors, primary screen, biochemical, QFRET; inhibition, % at 6.95 µM; recombinant ADAM17, EDANS/DABCYL FRET peptide cleavage; 370,000 compounds, 0.83% hits; AID 720648, 2013;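 active = inhibition above the mean of compounds lying between control limits plus 3 SD, set per campaign, cut at about 8.5% in these data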;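 note: 0% = DMSO-only wells as the low control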
# GASC-1 inh: inhibitors of GASC-1 histone demethylase, primary screen, biochemical, fluorescence, DELFIA europium; inhibition, % at 2.35 µM; GST-JMJD2C(1-420) H3K9me3 demethylation; Lysine-specific demethylase 4C (Homo sapiens), Q9H3R0; 330,000 compounds, 0.069% hits;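 active = more than half of a compound's replicate wells show inhibition beyond 50%, single wells judged on their own value; inconclusive = some, but no more than half, of replicates pass 50% inhibition; inactive = no replicate passes 50% inhibition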;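 note: signal counts dimethyl H3K9 product captured on neutravidin plate; 0% = median of DMSO wells and 100% = 0.3 times that DMSO median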
# NR2E3 ag-2: NR2E3 agonists in two-hybrid cells, primary screen, cell-based, luminescence, CHO-S, Gal4-NCOR/VP16-NR2E3; Photoreceptor-specific nuclear receptor (Homo sapiens), Q9Y5X4; luciferase; inhibition of corepressor binding, % at 3.98 µM; 360,000 compounds, 0.35% hits;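 active = inhibition above the mean of all tested compounds plus 3 SD, cut at about 70% in these data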;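 note: 0% = DMSO with NR2E3 transfected cells and 100% = cells lacking NR2E3 construct; higher means lower luciferase signal from less NR2E3 corepressor binding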
# KLK7 zymogen act: proKLK7 zymogen activators, primary screen, biochemical, fluorescence intensity; 370,000 compounds, 0.9% hits; purified proKLK7, EDANS-DABCYL substrate fluorescence; 100% is mature enzyme control, 0% vehicle; activation, % at 7 µM; Kallikrein-7 (Homo sapiens), P49862;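 active = activation above the mean of all tested compounds plus 3 SD, computed per campaign excluding outliers beyond control limits, cut at about 13% in these data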
# Target sequence (P49862 whole entry, looked up): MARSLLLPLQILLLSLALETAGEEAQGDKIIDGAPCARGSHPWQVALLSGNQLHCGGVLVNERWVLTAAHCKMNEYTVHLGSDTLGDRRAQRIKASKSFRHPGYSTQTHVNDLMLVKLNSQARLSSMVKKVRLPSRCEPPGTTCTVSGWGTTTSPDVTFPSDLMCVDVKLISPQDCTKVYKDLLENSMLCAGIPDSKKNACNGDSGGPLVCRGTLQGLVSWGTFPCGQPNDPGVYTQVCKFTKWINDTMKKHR
# NR2E3 ag confirm: NR2E3 agonist confirmation in cells, cell-based, luminescence, CHO-S two-hybrid; shares compounds with NR2E3 ag-2; CHO-S mammalian two-hybrid NR2E3-NCOR, luciferase luminescence; inhibition, % at 3.98 µM; 2,300 compounds, 51% hits; AID 624378, 2012;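 active = average inhibition above a cutoff equal to the mean inhibition of all tested compounds plus one SD, cut at about 70% in these data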;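 note: 0% = DMSO in NR2E3 cells and 100% = DMSO in cells lacking NR2E3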
# GAL4-VP16 luc: GAL4-VP16 reporter modulators, confirmation, counter-screen for NR2E3 agonist project, cell-based, luminescence, CHO-S, high throughput; inhibition, % at 3.98 µM; 2,300 compounds, 29% hits; CHO-S GAL4-VP16 luciferase reporter; shares compounds with NR2E3 ag-2; AID 624379, 2012;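 active = mean inhibition above a cutoff equal to the average over all tested compounds plus one standard deviation, cut at about 70% in these data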;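 note: luciferase from a UAS reporter driven by GAL4-VP16 transactivation; 0% = DMSO with VP16-transfected cells and 100% = DMSO with cells lacking VP16; higher means less reporter light so more repression of VP16 activity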
# * = called active by the depositor; i = inactive; u = inconclusive; x = no result given.
SMILES,ADAM10 inh,NR2E3 ag-1,ADAM17 inh,GASC-1 inh,NR2E3 ag-2,KLK7 zymogen act,NR2E3 ag confirm,GAL4-VP16 luc
Cc1ccc(S(=O)(=O)CC2CSc3nc4ccccc4n32)cc1 (stereo unspecified),-8,-1,-8,0,74*,0,93*,70
COc1cc(OC)nc(-n2ncc(Br)c(Br)c2=O)n1,1,-2,1,7,74*,-1,97*,36
COc1ccc(C(O)c2nc(-c3ccncc3)cs2)cc1 (stereo unspecified),-3,x,2,x,63,0,68,66
COC(=O)C1CCCCN1C(=O)c1cc(COc2cccc3cnccc23)on1 (stereo unspecified),-126,3,-44,6,102*,7,95*,88*
CCCCCCNC(=O)C1CSCCS(=O)(=O)N1Cc1ccccc1 (stereo unspecified),-1,x,0,x,x,0,x,x
CN(Cc1ccc(Cl)c(Cl)c1)C(=O)c1cccc(S(=O)(=O)N2CCN(Cc3ccccc3)CC2)c1,-2,-5,5,3,59,0,63,52
CNc1sc(C(=O)c2cccs2)c(N)c1-c1nc2ccccc2s1,10,7,2,2,51,0,-16,-40
Cn1nc(C(F)(F)F)c(-c2ccc(Br)cc2)c1NC(=O)c1nccnc1C(=O)O,-11,3,-4,-42,4,0,x,x
Nc1nc2ccccc2cc1C(=O)NCc1ccc(Cl)cc1Cl,x,x,x,x,91*,x,97*,79*
CC(Oc1ccc(Cl)cc1Cl)c1nc(-c2ccc(NC(=O)c3ccncc3)cc2)no1 (stereo unspecified),13,-3,2,-4,51,-1,78*,72*
Clc1ccccc1Nc1nc(NCc2ccccc2)nc2ccsc12,-208,x,-63,x,63,0,50,55
CCN(CC)S(=O)(=O)c1ccc(Cl)c(C(=O)Nc2ccc(Cl)cc2[N+](=O)[O-])c1,6,5,5,-1,58,-1,70*,67
C[C@H](NC(=O)c1nc[nH]c1C(=O)N[C@@H](Cc1ccccc1)C(=O)OCc1ccccc1)c1ccccc1,16,-2,9,-3,10,0,x,x
Cc1ccc(OC(=O)CCNC(=O)c2ccccc2Cl)c(Br)c1,3,3,-1,0,3,0,x,x
Cn1c(=O)c2c(nc(CCc3ccccc3)n2C)n(C)c1=O,17,x,4,x,-23,0,x,x
Cc1ccc(/C=C/C(=O)c2c(C)cc(C)[nH]c2=O)cc1,x,4,x,-5,49,x,45,29
COC(=O)N/N=C/c1ccc(OS(=O)(=O)c2ccc(C)cc2)c(OC)c1,-7,0,2,6,-1,1,x,x
COc1ccc(-c2coc3c(C(=O)NCC4CCOCC4)cccc23)c(C)c1,-6,x,-5,x,71*,1,60,51
COc1cc(C)ccc1S(=O)(=O)NC(=O)Cn1nnc(COc2ccc3c(c2)CCCC3)c1C,-10,x,-5,x,-9,1,x,x
COc1cccc(CNC(=O)CN2CCC(c3nc4ccc(C)cc4[nH]3)CC2)c1,-5,-1,-10,18,-21,0,x,x
CC(C)N(C)c1ncnc2c1ncn2[C@H]1CN(Cc2ccc(-c3ccccc3)cc2)C[C@@H](CO)O1,18,x,7,x,55,0,31,26
Nc1ncn([C@@H]2O[C@H](CO)[C@@H](O)[C@H]2O)c(=O)n1,2,-4,2,-30,54,0,40,39
O=C(Nc1ccc(F)cc1)Nc1c(-c2ccc(C(F)(F)F)cc2)nc2ncccn12,-26,x,-8,x,x,5,x,x
COc1ccc(N=C(NN)c2ccc3ccccc3n2)cc1,-21,0,-8,1,69,-1,-81,-95
CCCc1cc(=O)oc2c3c(cc(OCC(=O)NCc4ccccn4)c12)OC(C)(C)CC3,i,0,i,8,-21,-12,x,x
SMILES,ADAM10 inh,NR2E3 ag-1,ADAM17 inh,GASC-1 inh,NR2E3 ag-2,KLK7 zymogen act,NR2E3 ag confirm,GAL4-VP16 luc
Cc1ccc(NC(=O)NC2CC(=O)N(c3ccc4c(c3)OCCO4)C2)cc1C (stereo unspecified),4,-3,0,-10,54,0,32,6
O=C(CSc1ccc(-c2ccc(F)cc2)nn1)N1CCCc2ccccc21,-2,1,-2,5,58,0,-7,-26
O=C(C1CC1)N1CCC(c2nc(-c3ccc(S(=O)(=O)NCC4CCCO4)cc3)no2)CC1 (stereo unspecified),14,1,-3,70,50,0,21,41
CC(=O)c1c(C)oc2ccc(NS(=O)(=O)c3ccc(F)cc3C)cc12,-1,1,-4,-6,70,1,57,61
NC(=O)c1ccccc1OCC(=O)N1CCC(Cc2ccccc2)CC1,-18,2,4,12,77*,-1,92*,74*
Cc1cc(C)c(S(=O)(=O)/N=C2\C=C(Nc3ccc(C(=O)O)cc3)C(=O)c3ccccc32)c(C)c1,4,0,0,-7,112*,0,100*,98*
Nc1nc(=S)c2ncn(C3OC(CO)C(O)C3O)c2[nH]1 (stereo unspecified),-20,4,-5,11,57,0,37,5
COc1ccc2[nH]c3c(Cl)ncnc3c2c1,-10,1,-4,-3,23,0,x,x
O=C(COC(=O)CCC(=O)c1cccs1)Nc1ccccc1[N+](=O)[O-],-6,5,0,0,14,0,x,x
Cc1ccc(S(=O)(=O)N2[C@@H](c3ccccc3)C(C(=O)O)=CC[C@H]2c2ccc(Cl)c(Cl)c2)cc1,2,1,-3,-5,18,0,x,x
COc1ccc(CNC(=S)N/N=C(\C)c2ccc(OC)cc2)cc1,11,1,4,-11,51,0,-14,-12

# Compound activity (PubChem BioAssay)
